Compound activity deposited in PubChem by Johns Hopkins Ion Channel Center.
Only some compounds are listed: those with a hit (about 2.3% of all), similar ones and a draw of the others.
TRPC4 PAM: TRPC4 (mouse) allosteric potentiation; Q9QUQ5; HEK293 TRPC4beta/mu-opioid, DAMGO EC20, Fluo-4 Ca2+ flux; stronger effect = higher value; B-score at 10 µM; actives 0.42% (n = 310,000); AID 2227;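 active = B-score of calcium response area above 5 SD of library B-scores, with initial fluorescence ratio within 5 SD of library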;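 note: B-score of integrated fluorescence ratio over time as area under calcium response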
TRPC6 activator: mouse TRPC6 channel activation | HEK293-TRPC6 membrane potential dye fluorescence; stronger effect = higher value | AID 2550 | B-score at 10 µM | Q61143 | actives 0.13% (n = 310,000);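 active = B-score of the integrated fluorescence ratio above library mean plus 3 SD, and starting fluorescence ratio within library mean plus 5 SD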;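 note: higher score means more depolarization so channel activation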
Target sequence (Q61143 whole entry, looked up): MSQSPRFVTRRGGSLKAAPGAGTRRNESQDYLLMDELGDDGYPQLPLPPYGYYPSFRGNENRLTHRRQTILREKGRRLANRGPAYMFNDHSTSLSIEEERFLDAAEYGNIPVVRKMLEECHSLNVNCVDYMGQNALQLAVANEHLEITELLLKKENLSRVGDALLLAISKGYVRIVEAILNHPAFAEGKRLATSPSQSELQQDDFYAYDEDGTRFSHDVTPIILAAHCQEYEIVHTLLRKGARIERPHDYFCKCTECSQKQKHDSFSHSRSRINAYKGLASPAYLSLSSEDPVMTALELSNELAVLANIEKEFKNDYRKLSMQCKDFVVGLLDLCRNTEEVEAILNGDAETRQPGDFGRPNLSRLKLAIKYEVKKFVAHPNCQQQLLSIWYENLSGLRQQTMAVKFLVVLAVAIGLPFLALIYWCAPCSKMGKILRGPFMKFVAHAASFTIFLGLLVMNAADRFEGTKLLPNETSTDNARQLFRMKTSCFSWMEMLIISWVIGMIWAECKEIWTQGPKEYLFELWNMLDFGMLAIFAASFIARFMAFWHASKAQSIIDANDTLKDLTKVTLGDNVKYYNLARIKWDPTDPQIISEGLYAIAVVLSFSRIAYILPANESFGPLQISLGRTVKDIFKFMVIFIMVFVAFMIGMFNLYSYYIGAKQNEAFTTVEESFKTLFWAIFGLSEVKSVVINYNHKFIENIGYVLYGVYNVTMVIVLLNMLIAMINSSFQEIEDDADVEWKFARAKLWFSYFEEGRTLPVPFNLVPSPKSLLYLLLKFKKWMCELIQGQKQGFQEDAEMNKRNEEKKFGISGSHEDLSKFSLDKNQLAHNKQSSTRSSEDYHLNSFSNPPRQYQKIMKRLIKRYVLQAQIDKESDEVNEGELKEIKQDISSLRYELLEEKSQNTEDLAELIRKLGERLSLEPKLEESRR
TRPC6 inh: blocks the mouse TRPC6 cation channel; HEK293-TRPC6, membrane potential dye, ACh-evoked depolarization; stronger effect = lower value; AID 2553; actives 1.1% (n = 310,000); B-score at 10 µM; Q61143;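 active = B-score under library mean minus 3 SD, initial fluorescence not abnormally high, positive integrated signal ratio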;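 note: B-score derived from integrated fluorescence ratio over the kinetic read; more negative B-score means stronger inhibition of depolarization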
TRPC4 agonist: activators of mouse TRPC4 channel. AID 2237. actives 0.49% (n = 310,000). HEK293 TRPC4beta/mu-opioid, Fluo4 calcium fluorescence; stronger effect = higher value. Q9QUQ5. B-score at 10 µM;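 active = B-score above 5 SD of library B-scores, and initial fluorescence ratio not above library mean plus 5 SD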;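 note: positive B-score marks a calcium rise read as TRPC4 activation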
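Assay system: HEK293 cells stably co-expressing mouse TRPC4beta and mu-opioid receptor / Timing: Fluo4 dye loading 45 min at room temperature, 110 s recording / Signal: Fluo4 calcium-sensitive dye fluorescence, kinetic, 1 Hz baseline / Read-out: integrated baseline-normalised fluorescence ratio, converted to per-well B score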
TRPC4 block: inhibitors of mouse TRPC4 channel. B-score at 10 µM. HEK293 TRPC4beta/mu-opioid, DAMGO-evoked Fluo4 calcium flux; stronger effect = lower value. AID 2247. actives 0.39% (n = 300,000);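 active = B-score over 3 SD under the library average, no early fluorescence shift, positive overall ratio signal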
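Test system – stable TRPC4beta/mu-opioid receptor HEK293 cells · Probe or stimulus – DAMGO, a submaximal dose followed by a maximal one · Dosing – one concentration per compound · Signal – Fluo4 calcium fluorescence by kinetic imaging, 5 s 1 Hz baseline · Evaluation – per-well B score of integrated baseline-normalized Fluo4 ratio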
TRPC4 spec 2: mouse TRPC4 off-target activity of TRPC6 inhibitors, second screen; inhibition, % at 10 µM; AID 2776; HEK293 TRPC4/MOR, membrane potential dye fluorescence; channel activated by saturating DAMGO dose; shares compounds with TRPC6 inh; actives 42% (n = 920);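 active = compounds whose fluorescence signal differed from control wells by over 3 SD, either direction, in both duplicate plates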
TRPC4 spec: mouse TRPC4 off-target activity of TRPC6 inhibitors | activity change, negative = inhibition, % at 10 µM | actives 61% (n = 920) | HEK293 TRPC4/mu-opioid, membrane potential fluorescence | shares compounds with TRPC6 inh;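 active = rise or fall in signal beyond 3 SD of buffer-only wells in both replicate plates, either sign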;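 note: integrated kinetic ratio of fluorescence range over baseline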
HEK293 MPD ctr 2-1: second check of TRPC6 inhibitor effects in parental HEK293 cells; shares compounds with TRPC6 inh; parental HEK293 membrane potential dye fluorescence; maximal acetylcholine challenge after compound addition; signal change vs control, % at 10 µM; actives 31% (n = 920); AID 2779;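 active = membrane potential signal moving either way by over 3 SD of the maximum-effect control, in both duplicate plates, meaning non-specific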
HEK293 MPD ctr-1: parental HEK293 nonspecific activity of TRPC6 inhibitors | shares compounds with TRPC6 inh | parental HEK293 membrane potential dye fluorescence | membrane potential signal change, % at 10 µM | actives 60% (n = 920) | AID 2780;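 active = membrane potential signal shifting up or down by more than 3 SD of buffer-only wells, on both duplicate plates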
HEK293 MPD ctr-2: counter-screen for TRPC6 modulators: effect in parental HEK293 cells | AID 488924 | actives 51% (n = 2,400) | shares compounds with TRPC6 inh | membrane potential signal change, % at 10 µM | membrane potential dye fluorescence;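 active = membrane potential signal moves up or down beyond 5 SD from buffer-only wells, on both duplicate plates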
HEK293 MPD ctr 2-2: second check of TRPC6 modulator effects in parental HEK293 cells; shares compounds with TRPC6 inh; inhibition, % at 10 µM; actives 14% (n = 2,400); AID 488926; membrane potential dye fluorescence; after compound, maximal acetylcholine stimulation;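 active = membrane potential signal drops by more than 5 SD from the mean control signal, in both duplicate plates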;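 note: plate controls were acetylcholine ECmax control wells for no effect and buffer only wells for full effect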
TRPC4/MOR mod: tests whether TRPC6 modulators also affect mouse TRPC4; shares compounds with TRPC6 inh; HEK293 TRPC4/mu-opioid, membrane potential fluorescence; percent change from control (negative = decrease, positive = increase), % at 10 µM; actives 69% (n = 2,400);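 active = membrane potential signal moved up or down beyond 5 SD of buffer control wells, in both duplicate plates, actives on both sides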;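 note: plate controls were assay buffer wells for no effect and DAMGO maximal-effect wells for full effect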
TRPC4 ctr inh 2: second check of whether TRPC6 modulators also affect mouse TRPC4; HEK293 TRPC4/mu-opioid, membrane potential dye fluorescence; stimulated with maximal-effect DAMGO; actives 55% (n = 2,400); inhibition, % at 10 µM; shares compounds with TRPC6 inh; AID 488928;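 active = drop in membrane potential signal beyond 5 SD of the control wells in both duplicate plates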;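 note: TRPC4 counter screen for TRPC6 hits run under conditions tuned for TRPC6 not TRPC4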
TRPC6 inh conf: mouse TRPC6 inhibitor confirmation | shares compounds with TRPC6 inh | HEK293-TRPC6, membrane potential dye, ACh-evoked depolarization | inhibition, % at 10 µM | actives 43% (n = 3,300) | AID 488960;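 active = fluorescence ratio falls more than 5 SD below the full-stimulation control mean, in both duplicate runs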;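 note: integrated fluorescence ratio of peak minus minimum over baseline after agonist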
TRPC6 act confirm: confirmation of mouse TRPC6 activators | shares compounds with TRPC6 inh | HEK293-TRPC6 membrane potential dye fluorescence, FDSS | activation, % at 10 µM | actives 11% (n = 2,800) | AID 488961;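 active = ratio signal rise beyond 5 SD above unstimulated control wells' mean, seen in both duplicate runs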;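 note: plate controls were buffer EC0 wells for no effect and acetylcholine ECmax response for full effect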
* hit, by the source's call; i = inactive; nt = no result shown; + = active, no number.

SMILES | TRPC4 PAM | TRPC6 activator | TRPC6 inh | TRPC4 agonist | TRPC4 block | HEK293 MPD ctr-2 | HEK293 MPD ctr 2-2 | TRPC4/MOR mod | TRPC4 ctr inh 2 | TRPC6 inh conf | TRPC6 act confirm | others
COc1ccc2nc(C)cc(Nc3ccc(N4CCN(C)CC4)cc3)c2c1 | i | i | -9.6* | i | i | nt | nt | nt | nt | 85.7%* | i | TRPC4 spec 2=57.0%*;TRPC4 spec=-23.6%*;HEK293 MPD ctr 2-1=-94.5%*;HEK293 MPD ctr-1=-291.5%*
Cc1ccc(S(=O)(=O)N2CCCCCC2)cc1C(=O)NCc1ccccn1 | i | i | i | i | i | nt | nt | nt | nt | nt | nt
COc1ccc(N2C(=O)CN(Cc3ccc(OC)c(OC)c3)C2=S)cc1 | i | i | i | i | i | nt | nt | nt | nt | nt | nt
Cc1cccn2c(=O)c3cc(C(=O)NCC4CCCO4)c(=N)n(CCN4CCOCC4)c3nc12 (configuration not stated) | i | i | i | i | i | nt | nt | nt | nt | nt | nt
Cc1cccn2c(=O)c3cc(C#N)c(=N)n(CCCN4CCOCC4)c3nc12 | i | i | -8.63* | i | i | -83.5%* | 118.0%* | -26.5%* | 68.0%* | 57.0%* | i
CCn1cc(C(=O)OCc2ccc(F)cc2)c(=O)c2ccc(C)nc21 | i | i | -10* | i | i | -340.0%* | 83.5%* | -52.5%* | 65.0%* | 63.5%* | i
Cc1ccc2c(nc3s/c(=C\c4ccc(-c5ccccc5C(=O)O)o4)c(=O)n32)c1C | i | 77.5* | i | 189* | -8* | + | i | 408.5%* | i | i | 592.5%*
CCCCn1c(N)c(N(CCOC)C(=O)c2ccc(C)c(S(=O)(=O)N3CCCCC3)c2)c(=O)[nH]c1=O | i | i | -5.76* | i | i | i | i | i | i | i | i
CCOC(=O)c1ccc2ncc(C(=O)OCC)c(Nc3ccc(N4CCOCC4)cc3)c2c1 | i | i | -9.7* | i | i | -185.5%* | i | -45.5%* | 41.5%* | i | i
CCOc1cccc(CNCCSc2nnnn2C)c1 | i | i | i | i | i | nt | nt | nt | nt | nt | nt
O=C(C1CCCN(Cc2ccc(F)cc2)C1)N1CCCCC1 (configuration not stated) | i | i | i | i | i | nt | nt | nt | nt | nt | nt
Cc1ccc(NC(=O)CSc2nc3ccccc3c(=O)n2CCCN2CCCCC2)cc1C | i | i | -7.88* | i | i | nt | nt | nt | nt | i | i | TRPC4 spec 2=33.0%*;TRPC4 spec=5.6%*;HEK293 MPD ctr 2-1=219.0%*;HEK293 MPD ctr-1=9.0%*
CN(C)CCC(=O)c1ccc(Cl)cc1 | i | i | i | i | i | nt | nt | nt | nt | nt | nt
Cc1cc(C)nc(SCCn2c(N3CCCCC3)nc3c2c(=O)n(C)c(=O)n3C)n1 | i | i | i | i | i | nt | nt | nt | nt | nt | nt
Cc1ccc(-c2csc(NC(=O)/C=C/c3ccco3)c2C(=O)O)cc1 | i | i | -5.15* | i | i | i | i | i | i | i | i
CCCCCCCn1c(=N)n(CC(O)c2ccco2)c2ccccc21 (configuration not stated) | i | i | -5.38* | i | i | 235.0%* | i | 44.5%* | 93.0%* | 70.0%* | nt
COc1ccc(S(=O)(=O)N2CCN(CC(O)COc3ccc(CC#N)cc3)CC2)cc1OC (configuration not stated) | i | i | i | i | i | nt | nt | nt | nt | nt | nt
CN(C)c1ccc(/C=C/C(=O)c2c(O)c3ccccc3oc2=O)cc1 | i | 131* | i | 102* | i | + | + | 491.5%* | 144.5%* | nt | 943.5%*
Cn1ccnc1C1CCCCN1Cc1nc(Cc2ccccc2F)no1 (configuration not stated) | i | i | -5.55* | i | i | i | i | i | i | 67.0%* | i
CCCc1nc2ccccc2c(=O)n1CC(=O)c1ccc(F)cc1 | i | i | i | i | i | nt | nt | nt | nt | nt | nt
Cc1ccc(S(=O)(=O)n2ccc3c2CCCC3=O)cc1 | i | i | -5.07* | i | i | 334.5%* | 165.5%* | 75.5%* | 48.5%* | 88.5%* | nt
CCc1nnc(NC(=O)C(CC)CC)s1 | i | i | i | i | i | nt | nt | nt | nt | nt | nt
CCCCNc1nc(=S)n(-c2ccccc2)c(C)c1C(C)=O | i | i | i | i | i | nt | nt | nt | nt | nt | nt
O=c1c2ccccc2nc(SCCN2CCCCC2)n1CCc1ccccc1 | i | i | -7.85* | i | i | nt | nt | nt | nt | 67.8%* | i | TRPC4 spec 2=41.5%*;TRPC4 spec=i;HEK293 MPD ctr 2-1=i;HEK293 MPD ctr-1=i
Cc1cc(C(=O)OCC(=O)Nc2cc(C(F)(F)F)ccc2N2CCOCC2)c(C)o1 | i | i | i | i | i | nt | nt | nt | nt | nt | nt
CCN(CC)CCCNC(=O)c1cc(-c2ccccc2)c(N2CCCCC2)s1 | i | i | i | i | i | nt | nt | nt | nt | nt | nt
CCCCn1c(N)c(N(CC(C)C)C(=O)C2CCN(S(=O)(=O)c3ccc(Cl)cc3)CC2)c(=O)[nH]c1=O | i | i | i | i | i | nt | nt | nt | nt | nt | nt
CN(C)c1cc(NC(=O)CNC(C)(C)CC(C)(C)C)c2ccccc2n1 | i | i | i | i | i | nt | nt | nt | nt | nt | nt
Oc1ccccc1Oc1ncc(Br)c(Cl)n1 | i | i | i | i | i | nt | nt | nt | nt | nt | nt
